Results reported in ChEMBL document CHEMBL4041513, “In silico identification, design and synthesis of novel piperazine-based antiviral agents targeting the hepatitis C virus helicase” (Eur J Med Chem, 2017).
The source made the active and inactive calls. The calls are words filed in the database; no cut-off is given here.

Assays:
Hepatitis C virus = test: Antiviral activity against HCV genotype 1b infected in human HuH5.2 cells with persistent I389luc-ubi-neo/NS3-3'/5.1 replicon after 72 hrs by luciferase reporter gene assay; type: functional, cell-based, Hepacivirus hominis; conditions: Huh-5-2, 72 h
In short: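 Huh 5-2 cells carrying the genotype 1b I389luc-ubi-neo/NS3-3'/5.1 replicon were seeded at 6 500 cells/well in Geneticin-free DMEM/10% FCS and left overnight. Compounds from DMSO stocks were added in a four-step 1-to-5 series for the first screen or an eight-step 1-to-2 series for dose-response curves, then 72 h at 37 °C. Luciferase luminescence after lysis, as % of untreated controls, gave EC50; mean of ≥2 experiments.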

[1] = Cytotoxicity against human HuH5.2 cells assessed as reduction in cell viability after 72 hrs by MTS assay; type: cell-based, Huh-5-2
In short: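 Huh 5-2 cells carrying the genotype 1b I389luc-ubi-neo/NS3-3'/5.1 replicon were seeded at 6 500 cells/well in medium without Geneticin one day ahead. Compounds (DMSO stock) were added as 1:5 four-step or 1:2 eight-step dilutions for 72 h at 37 °C.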

[2] = Selectivity index, ratio of CC50 for human HuH5.2 cells to EC50 for HCV genotype 1b infected in human HuH5.2 cells with persistent I389luc-ubi-neo/NS3-3'/5.1 replicon
[3] = Inhibition of HCV NS3 helicase DNA unwinding activity using fluorescent DNA substrate by molecular beacon assay; design: species or system Hepacivirus hominis
In short: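 Molecular beacon unwinding reaction: 25 mM MOPS pH 6.5, 1.25 mM MgCl2, 5% DMSO, 5 µg/ml BSA, 0.01% Tween20, 0.05 mM DTT, 5 nM fluorescent DNA substrate, 12.5 nM NS3h, 1 mM ATP. Duplicate two-fold dilutions spanned 1 mM to 0.78 µM. Data normalised to no-inhibitor and no-enzyme controls; IC50 from variable-slope Hill fit.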

[4] = Inhibition of DNA oligonucleotide binding to HCV NS3 helicase; design: species or system Hepacivirus hominis
In short: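 Compounds run in duplicate two-fold series from 1 mM to 0.78 µM; normalised to no-inhibitor and no-enzyme controls; IC50 by variable Hill-slope dose-response fit.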

[5] = Inhibition of HCV NS3 helicase ATP hydrolysis activity in presence of poly(U) RNA; design: species or system Hepacivirus hominis
In short: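 ATPase run with RNA: 25 mM MOPS pH 6.5, 1.25 mM MgCl2, 15 µM poly(U), 6 nM NS3h, 5 µg/mL BSA, 0.001% Tween 20. Duplicate two-fold compound series from 1 mM to 0.78 µM; normalised to no-inhibitor and no-enzyme controls; IC50 from variable Hill-slope fit. A separate poly(U) titration gave K_RNA, fit assuming unchanged Vmax.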

Hepacivirus hominis [6] = test: Inhibition of HCV NS3 helicase ATP hydrolysis activity at 1 mM in absence of poly(U) RNA
[7] = Binding affinity to HCV genotype 2A JFH1 protease domain truncated NS3 helicase by fluorescence assay; design: species or system Hepatitis C virus JFH-1
In short: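 Intrinsic tryptophan fluorescence titration (ex 280 nm, em 340 nm) of NS3h, the JFH1 genotype 2a NS3 helicase domain without protease, at 100 nM, with compound alone as reference. Intensities corrected for dilution and inner-filter effects, then globally fit to a quadratic binding equation for Kd.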

Hepacivirus hominis [8] = test: Selectivity ratio of inhibition of DNA oligonucleotide binding to HCV NS3 helicase to inhibition of HCV NS3 helicase ATP hydrolysis activity

| SMILES | EC50 (Hepatitis C virus) [µM] | CC50 at 72 h [1] [µM] | Ratio CC50/EC50 [2] | IC50 [3] [µM] | EC90 (Hepatitis C virus) [µM] | IC50 [4] [µM] | IC50 [5] [µM] | inhibition (Hepacivirus hominis [6]) | Kd [7] [µM] | Selectivity ratio (Hepacivirus hominis [8]) |
| --- | --- | --- | --- | --- | --- | --- | --- | --- | --- | --- |
| O=S(=O)(NCCN1CCN(CCNS(=O)(=O)c2ccc3ccccc3c2)CC1)c1ccc2ccccc2c1 | 10.6 | > 90.5 | >8.5 | 690 | – | – | – | – | – | – |
| O=S(=O)(NCCCN1CCN(CCCNS(=O)(=O)c2ccc(-c3ccccc3)cc2)CC1)c1ccccc1 | 4 | 14 | 3.5 | > 1000 | – | – | – | – | – | – |
| CCOC(=O)c1ccc(S(=O)(=O)NCCCN2CCN(CCCNS(=O)(=O)c3ccc(C(=O)OCC)cc3)CC2)cc1 | 56.2 | > 160 | >2.8 | > 1000 | – | – | – | – | – | – |
| CC(C)(C)c1ccc(S(=O)(=O)NCCCN2CCN(CCCNS(=O)(=O)c3ccc(C(C)(C)C)cc3)CC2)cc1 | 8.7 | 97.2 | 11.2 | 310 | 42.9 | > 1000 | 590 | – | – | – |
| O=C(CCNS(=O)(=O)c1ccc(Cl)cc1)N1CCN(CCCNS(=O)(=O)c2ccc(Cl)cc2)CC1 | 9.32 | 69.1 | 7.4 | > 1000 | 25.9 | – | – | – | – | – |
| CC(C)(C)c1ccc(S(=O)(=O)NCCCN2CCN(CCCNS(=O)(=O)c3ccc(Cl)cc3)CC2)cc1 | 2.21 | 8.77 | 4 | 310 | 4.96 | – | – | – | – | – |
| O=S(=O)(NCCCN1CCN(CCCNS(=O)(=O)c2cccc3cccnc23)CC1)c1cccc2cccnc12 | 42.5 | > 172 | >4 | > 1000 | > 172 | – | – | – | – | – |
| CC(C)(C)c1ccc(S(=O)(=O)NCCCN2CCN(CCCNS(=O)(=O)c3ccc(-c4ccccc4)cc3)CC2)cc1 | 1.3 | 4.78 | 3.7 | 90 | 3.05 | 200 | 21 | inactive | 0.57 | 10 |
| O=C(CCNS(=O)(=O)c1ccc(Cl)cc1)N1CCN(C(=O)CCNS(=O)(=O)c2ccc(Cl)cc2)CC1 | – | > 86.6 | – | > 1000 | – | > 1000 | > 1000 | – | – | – |
| O=S(=O)(NCCCN1CCN(CCCNS(=O)(=O)c2ccc(Cl)cc2)CC1)c1ccc(Cl)cc1 | 13 to 13.8 | > 182 | >13.2 - 14 | > 1000 | – | > 1000 | > 1000 | – | – | – |
| CC(C)(C)c1ccc(S(=O)(=O)NCCCN2CCN(C(=O)CCNS(=O)(=O)c3ccc(C(C)(C)C)cc3)CC2)cc1 | 3.84 | 20.8 | 5.4 | > 1000 | – | – | – | – | – | – |
| O=S(=O)(NCCCN1CCN(CCCNS(=O)(=O)c2ccc(C(F)(F)F)cc2)CC1)c1ccc(C(F)(F)F)cc1 | 6.5 | > 162 | >25 | > 1000 | – | – | – | – | – | – |
| O=C(CCNS(=O)(=O)c1ccc(-c2ccccc2)cc1)N1CCN(CCCNS(=O)(=O)c2ccc(-c3ccccc3)cc2)CC1 | 3.03 | 66.9 | 22.1 | > 1000 | – | – | – | – | – | – |
| CC(C)(C)c1ccc(S(=O)(=O)NCCCN2CCN(CCNS(=O)(=O)c3ccc(C(C)(C)C)cc3)CC2)cc1 | 1.7 | 5.21 | 3.1 | 170 | – | – | – | – | – | – |
| O=S(=O)(NCCCN1CCN(CCCNS(=O)(=O)c2ccc(-c3ccccc3)cc2)CC1)c1ccc(-c2ccccc2)cc1 | 1.2 | 4.9 | 3.9 | 630 | – | – | – | – | – | – |
| O=S(=O)(NCCCCN1CCN(CCCCNS(=O)(=O)c2ccc(Cl)cc2)CC1)c1ccc(Cl)cc1 | 66.7 | > 173 | >2.5 | 790 | 164 | – | – | – | – | – |
| CC(C)(C)c1ccc(S(=O)(=O)NCCCN2CCN(CCCNS(=O)(=O)c3ccc(C(F)(F)F)cc3)CC2)cc1 | 6.62 | 28.7 | 4.3 | > 1000 | 13.8 | – | – | – | – | – |
| O=S(=O)(NCCCN1CCN(CCCNS(=O)(=O)c2ccc3ccccc3c2)CC1)c1ccc2ccccc2c1 | 4.9 | 49.9 | 10 | 460 | – | – | – | – | – | – |
| O=C(O)c1ccc(S(=O)(=O)NCCCN2CCN(CCCNS(=O)(=O)c3ccc(C(=O)O)cc3)CC2)cc1 | > 176 | > 176 | – | > 1000 | – | – | – | – | – | – |
